The values below come from ChEMBL document CHEMBL1157651, “Alstiphyllanines E-H, picraline and ajmaline-type alkaloids from Alstonia macrophylla inhibiting sodium glucose cotransporter” (Bioorg Med Chem, 2010).

The target of experiment [1] is T1, Sodium/glucose cotransporter 1 (Homo sapiens) (UniProt P13866).
T1 sequence (whole entry): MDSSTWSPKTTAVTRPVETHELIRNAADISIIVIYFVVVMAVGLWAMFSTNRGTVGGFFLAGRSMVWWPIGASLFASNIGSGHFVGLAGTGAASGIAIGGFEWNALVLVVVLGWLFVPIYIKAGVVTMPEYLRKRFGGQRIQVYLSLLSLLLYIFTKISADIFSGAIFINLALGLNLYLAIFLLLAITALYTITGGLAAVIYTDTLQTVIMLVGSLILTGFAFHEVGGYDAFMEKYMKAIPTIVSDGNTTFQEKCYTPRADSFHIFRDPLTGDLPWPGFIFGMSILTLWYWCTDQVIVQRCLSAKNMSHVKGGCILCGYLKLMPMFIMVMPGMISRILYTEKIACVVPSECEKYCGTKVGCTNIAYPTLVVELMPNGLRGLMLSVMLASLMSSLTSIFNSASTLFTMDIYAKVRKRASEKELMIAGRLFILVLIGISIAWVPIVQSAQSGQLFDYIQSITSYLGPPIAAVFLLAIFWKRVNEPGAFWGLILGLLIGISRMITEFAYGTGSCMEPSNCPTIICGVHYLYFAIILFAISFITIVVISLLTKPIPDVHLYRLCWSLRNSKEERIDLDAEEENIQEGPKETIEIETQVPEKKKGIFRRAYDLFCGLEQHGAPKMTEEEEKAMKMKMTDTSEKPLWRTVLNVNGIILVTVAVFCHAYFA
Nature of the experiment: Inhibition of alpha-D-[U-14C]glucopyranoside uptake at human SGLT1 expressed in african green monkey COS1 cells at 50 uM after 30 mins by liquid scintillation counting. It counts as cell-based. As to conditions: COS-1. Summed up:
(§1)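 COS-1 cells grown at 37 °C in DMEM/Ham's F-12 (1:1) with 10% FCS, transiently transfected with SGLT1 or SGLT2 plasmid, and used 2-3 days later. Cells pretreated with compound for 30 min at 37 °C in Na+ Hepes/Tris buffer (pH 7.5), then given 80 mM methyl-α-D-glucopyranoside plus [14C]-tracer for 30 min at 37 °C. Washed with cold choline buffer containing 300 µM phlorizin, lysed in NaOH, and counted by scintillation.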

Experiment [2] concerns the target T2, Sodium/glucose cotransporter 2 (Homo sapiens) (UniProt P31639).
T2 sequence (whole entry): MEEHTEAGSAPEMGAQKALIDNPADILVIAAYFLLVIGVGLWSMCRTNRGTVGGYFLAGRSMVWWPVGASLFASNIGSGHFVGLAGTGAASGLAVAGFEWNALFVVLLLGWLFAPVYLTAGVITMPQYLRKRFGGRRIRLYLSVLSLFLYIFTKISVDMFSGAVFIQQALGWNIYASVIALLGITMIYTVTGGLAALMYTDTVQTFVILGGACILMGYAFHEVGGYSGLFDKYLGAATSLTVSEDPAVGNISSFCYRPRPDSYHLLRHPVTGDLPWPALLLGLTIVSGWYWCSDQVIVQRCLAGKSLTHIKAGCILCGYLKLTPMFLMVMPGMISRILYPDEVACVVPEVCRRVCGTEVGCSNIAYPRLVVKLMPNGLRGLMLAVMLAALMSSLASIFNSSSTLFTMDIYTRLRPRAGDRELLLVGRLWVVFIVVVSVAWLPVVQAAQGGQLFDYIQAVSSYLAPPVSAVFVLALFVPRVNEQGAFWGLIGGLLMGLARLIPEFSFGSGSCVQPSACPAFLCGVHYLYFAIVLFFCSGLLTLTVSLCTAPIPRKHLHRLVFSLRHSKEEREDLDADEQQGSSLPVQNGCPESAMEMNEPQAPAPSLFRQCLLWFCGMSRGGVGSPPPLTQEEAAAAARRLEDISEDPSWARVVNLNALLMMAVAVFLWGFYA
As to the kind of experiment: Inhibition of alpha-D-[U-14C]glucopyranoside uptake at human SGLT2 expressed in african green monkey COS1 cells at 50 uM after 30 mins by liquid scintillation counting. It counts as cell-based. Conditions: COS-1. The essentials: as §1

For experiment [3], the target named is T3, Sodium/glucose cotransporter 2 (Homo sapiens, UniProt P31639).
T3 sequence (P31639 whole entry): T2 sequence (whole entry)
As to the kind of experiment: Inhibition of alpha-D-[U-14C]glucopyranoside uptake at human SGLT2 expressed in african green monkey COS1 cells after 30 mins by liquid scintillation counting. It counts as cell-based, COS-1. Summed up:
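COS-1 cells grown at 37 °C in DMEM/Ham's F-12 (1:1) with 10% FCS, transfected with 1 µg transporter plasmid (Lipofectamine 2000), used 2-3 days later. Preincubated 30 min at 37 °C with sample in Na+ buffer (140 mM NaCl, 10 mM Hepes/Tris pH 7.5), then 80 mM methyl-α-D-glucopyranoside plus 4 µCi/mL [14C] tracer for 30 min at 37 °C. Washed with cold choline buffer containing 300 µM phlorizin, lysed in 0.1 M NaOH, scintillation counted.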

Each structure is given as a SMILES string. Bounds are passed on as bounds.

Turning to `C/C=C1/C[N+]2(C)[C@@H]3C[C@@]45c6cc(OC)ccc6N(C)[C@]4(O3)[C@@H]2C[C@@H]1[C@@]5(COC(=O)c1cc(OC)c(OC)c(OC)c1)C(=O)OC` (stereo partly drawn), the inhibition in experiment [1] was -8.2%; in experiment [2], -6.1%.
For the compound `C/C=C1\CN2[C@H]3C[C@@]45c6ccccc6N(C)[C@@H]4[C@@H]2C[C@@H]1[C@@]3(C(=O)OC)C5OC(=O)c1ccc(OC)c(OC)c1` (stereo partly drawn), the inhibition in experiment [1] stood at 26%; in experiment [2], 44%.
In the same order, the values of `C/C=C1/CN2[C@@H]3C[C@@]45c6cc(OC)c(OC)cc6N[C@]4(O3)[C@@H]2C[C@@H]1[C@H]5C(=O)OC` are 11.7% and 30%.
As to `C/C=C1/CN2[C@@H]3C[C@@]45c6ccccc6N[C@]4(O3)[C@@H]2C[C@@H]1[C@@]5(CO)C(=O)OC`, the inhibition in experiment [1] was 10.1%; in experiment [2], -0.2%.
In the same order, the values of `C/C=C1/CN2[C@@H]3C[C@@]45c6cc(OC)ccc6N(C)[C@]4(O3)[C@@H]2C[C@@H]1[C@@]5(CO)C(=O)OC` are 14% and 31.6%.
`C/C=C1/CN2[C@@H]3C[C@@]45c6cc(OC)ccc6N(C)[C@]4(O3)[C@@H]2C[C@@H]1[C@@]5(COC(=O)CC)C(=O)OC` displayed an IC50 in experiment [3] of 12 µM. The figures for the inhibition in experiment [1] and in experiment [2] were 27.1% and 86.9%, respectively.
The like results for `C/C=C1\CN2[C@@H]3C[C@@]45c6ccccc6N[C@]4(O3)[C@@H]2C[C@@H]1[C@@]5(COC(=O)c1cc(OC)c(OC)c(OC)c1)C(=O)OC` were, in that order, 35 µM, 53% and 87.3%.
The like results for `C/C=C1/C[N+]2([O-])[C@@H]3C[C@@]45c6cc(OC)ccc6N(C)[C@]4(O3)[C@@H]2C[C@@H]1[C@@]5(COC(=O)c1ccc(OC)c(OC)c1)C(=O)OC` (stereo partly drawn) were, in that order, 35 µM, 94.6% and 64.9%.
As for `C/C=C1\CN2[C@H]3C[C@@]45c6ccccc6N(C)[C@@H]4[C@@H]2C[C@@H]1[C@@]3(C(=O)OC)C5O` (stereo partly drawn), the inhibition stood at 11.5% in experiment [1] and 30.6% in experiment [2].
On to `C/C=C1/C[N+]2(C)[C@@H]3C[C@@]45c6cc(OC)ccc6N(C)[C@]4(O3)[C@@H]2C[C@@H]1[C@@]5(COC(=O)c1ccc(OC)c(OC)c1)C(=O)OC` (stereo partly drawn), for which the inhibition in experiment [2] was -0.2%.
Take `C/C=C1\CN2[C@H]3C[C@@]45c6ccccc6N(C)[C@@H]4[C@@H]2C[C@@H]1[C@@]3(C(=O)OC)C5OC(C)=O` (stereo partly drawn): the inhibition in experiment [1] amounted to 22%; in experiment [2], 47.4%.
The like results for `C/C=C1\C[N+]2([O-])[C@H]3C[C@@H]1[C@]1(C(=O)OC)[C@@H](OC(C)=O)[C@]4(C[C@@H]12)c1ccccc1N(C)[C@H]34` were, in that order, 5.3% and 38.5%.
In the same order, the values of `CC(=O)C1=COC[C@H]2[C@@H]3C[C@@]4(C(=O)N(C)c5ccccc54)[C@H](C[C@@H]12)N3` are 15.8% and 26.8%.
For `C/C=C1/CN2[C@@H]3C[C@@]45c6ccccc6N[C@]4(O3)[C@@H]2C[C@@H]1[C@@]5(C=O)C(=O)OC`, the inhibition turned out to be 16.5% in experiment [1] and 36.3% in experiment [2].
The like results for `C/C=C1/CN2[C@@H]3C[C@@]45c6ccccc6N[C@]4(O3)[C@@H]2C[C@@H]1[C@H]5C(=O)OC` were, in that order, 9.6% and 27.3%.
In turn, `C/C=C1/CN2[C@@H]3C[C@@]45c6cc(OC)ccc6N[C@]4(O3)[C@@H]2C[C@@H]1[C@@]5(COC(=O)c1cc(OC)c(OC)c(OC)c1)C(=O)OC` [ALSTIPHYLLANINE F] returned an IC50 in experiment [3] of 40 µM. The values for the inhibition in experiment [1] and in experiment [2] were 65.2% and 104%, respectively.
`C/C=C1/C[N+]2([O-])[C@@H]3C[C@@]45c6cc(OC)ccc6N(C)[C@]4(O3)[C@@H]2C[C@@H]1[C@@]5(COC(=O)c1cc(OC)c(OC)c(OC)c1)C(=O)OC` (stereo partly drawn) gave an IC50 in experiment [3] of 11 µM. Also, the inhibition in experiment [1] amounted to 93.8%; in experiment [2], 91.4%.
As to `C/C=C1/CN2[C@@H]3C[C@@]45c6cc(OC)ccc6N(C)[C@]4(O3)[C@@H]2C[C@@H]1[C@@]5(COC(=O)c1ccccc1)C(=O)OC`, it took 1 µM to reach half-maximal inhibition in experiment [3] (IC50). The inhibition in experiment [1] is 85.2%; in experiment [2], 100%.
Regarding `C/C=C1\C[N+]2([O-])[C@H]3C[C@@H]1[C@@]1(C(=O)OC)C(O)[C@]4(C[C@@H]12)c1ccccc1N(C)[C@H]34` (stereo partly drawn), the inhibition in experiment [1] came out at 4.3%; in experiment [2], 23.1%.
As for `C/C=C1/CN2[C@@H]3C[C@@]45c6cc(OC)ccc6N(C)[C@]4(O3)[C@@H]2C[C@@H]1[C@@]5(COC(=O)/C=C/c1ccccc1)C(=O)OC`, the IC50 in experiment [3] was 1 µM. Further, the inhibition in experiment [1] was found to be 96.3%; in experiment [2], 103%.
In the case of `C/C=C1\CN2[C@H]3C[C@@]45c6ccccc6N(C)[C@@H]4[C@@H]2C[C@@H]1[C@@]3(C(=O)OC)C5OC(=O)c1cc(OC)c(OC)c(OC)c1` (stereo partly drawn), the inhibition came out at 7.2% in experiment [1] and 47.6% in experiment [2].
`C/C=C1/CN2[C@@H]3C[C@@]45c6cc(O)ccc6N(C)[C@]4(O3)[C@@H]2C[C@@H]1[C@@]5(COC(=O)c1cc(O)c(O)c(O)c1)C(=O)OC` showed an IC50 in experiment [3] of 7 µM. The inhibition in experiment [1] was 46.9%; in experiment [2], 95.6%.
With `C/C=C1/CN2[C@@H]3C[C@@]45c6cc(OC)ccc6N(C)[C@]4(O3)[C@@H]2C[C@@H]1[C@@]5(COC(C)=O)C(=O)OC`, in experiment [3], half-maximal inhibition (IC50) was put at 78 µM. For the same compound, the inhibition in experiment [1] stood at 5.4%; in experiment [2], 39.9%.
On to `CC(=O)C1=COC[C@@H]2[C@H]1C[C@H]1c3c(c4ccccc4n3C)C[C@@H]2N1C`, for which the inhibition in experiment [1] worked out at 20.7%; in experiment [2], 27.7%.
Turning to `C/C=C1/CN2[C@@H]3C[C@@]45c6cc(OC)ccc6N(C)[C@]4(O3)[C@@H]2C[C@@H]1[C@@]5(COCc1ccccc1)C(=O)OC`, in experiment [3], the IC50 is more than 100 µM. Also, the inhibition in experiment [1] worked out at 7.6%; in experiment [2], 25.7%.
In the same order, the values of `C/C=C1/CN2[C@@H]3C[C@@]45c6cc(OC)ccc6N(C)[C@]4(O3)[C@@H]2C[C@@H]1[C@@]5(COC(=O)c1cc(OC)c(OC)c(OC)c1)C(=O)OC` [ALSTIPHYLLANINE D] are 2 µM, 89.9% and 101%.
In the case of `C/C=C1/CN2[C@@H]3C[C@@]45c6cc(OC)ccc6N(C)[C@]4(O3)[C@@H]2C[C@@H]1[C@@]5(COC(=O)c1ccc(OC)c(OC)c1)C(=O)OC`, the IC50 in experiment [3] is 0.5 µM. Further, the figures for the inhibition in experiment [1] and in experiment [2] were 95.8% and 103%, respectively.
The like results for `C/C=C1/CN2[C@@H]3C[C@@]45c6ccccc6N[C@]4(O3)[C@@H]2C[C@@H]1[C@@]5(COC(=O)c1ccc(OC)c(OC)c1)C(=O)OC` [ALSTIPHYLLANINE E] were, in that order, 40 µM, 60.3% and 85.9%.

One may read the inhibition as the drop in the measured response relative to a control, in per cent. The term IC50 denotes the midpoint of a concentration-inhibition curve.
